Compounds with a hit are over-represented: about 1.7% of the library has one in this group of screens.
PfG6PD inh: PfG6PD (Plasmodium falciparum) enzyme inhibition; PfGluPho enzyme, NADPH resazurin-diaphorase fluorescence; actives 0.78% (n = 350,000); inhibition, % at 20 µM;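 active = inhibition reaching at least a set limit at 20 µM in the primary screen, cut at about 59% in these data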;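 also: 0% = DMSO wells with substrate and 100% = DMSO wells lacking glucose-6-phosphate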
APJ antag: blocks the human apelin receptor APJ. CHO-K1 APJ beta-arrestin complementation, luminescence. AID 2521. P35414. inhibition, % at 20 µM. actives 0.32% (n = 330,000);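 active = inhibition above about 40% at 20 µM, limit read from the data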;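 also: cells challenged with 10 nM apelin-13 agonist together with compound; plate controls were apelin-13 plus DMSO wells for no effect and DMSO wells lacking apelin-13 for full effect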
APJ agonist: activates the human apelin receptor APJ | P35414 | CHO-K1 APJ PathHunter beta-arrestin, luminescence; 0% DMSO wells, 100% apelin | activation, % at 20 µM | actives 0.11% (n = 330,000) | AID 2520;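 active = activation more than six SD over the plate average, tested at 20 µM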;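 also: 0% = DMSO alone and 100% = apelin-13 at 10 nM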
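Material: engineered CHO-K1 APJ arrestin reporter cells; amount: 1000 CHO-K1 reporter cells seeded per well; incubation: compound stimulation 90 min at 25 °C, detection 60 min; signal: luminescent beta-gal fragment complementation, chemiluminescent substrate; read-out basis: APJ agonist activity; controls: DMSO-only wells as negative, 10 nM Apelin-13 as positive control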
CCR6 antag: CCR6 (human) receptor antagonism; P51684; AID 493098; CHO-K1 CCR6 PathHunter beta-arrestin, luminescence, CCL20-stimulated; actives 0.49% (n = 340,000); inhibition, % at 20 µM;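 active = compounds whose inhibition of the agonist-driven luminescence signal at 20 µM reaches about 50%, limit read from the data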;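 also: cells stimulated with CCL20 at 14 nM final; plate controls were DMSO with CCL20 for no effect and DMSO without agonist for full effect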
Target sequence (P51684 whole entry, looked up): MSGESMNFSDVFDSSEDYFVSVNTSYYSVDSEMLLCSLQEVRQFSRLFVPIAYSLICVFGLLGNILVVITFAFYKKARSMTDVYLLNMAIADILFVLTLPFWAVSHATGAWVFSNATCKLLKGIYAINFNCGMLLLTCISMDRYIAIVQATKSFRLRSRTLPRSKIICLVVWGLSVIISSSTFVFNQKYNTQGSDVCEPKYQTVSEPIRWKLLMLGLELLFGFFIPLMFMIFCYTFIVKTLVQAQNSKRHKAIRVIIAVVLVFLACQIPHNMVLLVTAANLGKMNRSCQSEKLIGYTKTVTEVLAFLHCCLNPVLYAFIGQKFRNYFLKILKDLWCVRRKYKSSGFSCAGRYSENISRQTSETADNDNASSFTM
B2AR ag: human beta-2 adrenergic receptor agonism by FAP | P07550 | Am2.2-beta2AR cells, FAP receptor internalization, flow cytometry | response, % (concentration not given with the values) | actives 0.43% (n = 340,000);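 active = response above a set limit, near 3 SD of response in nonfluorescent compounds, cut at about 42% in these data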
CXCR6 block: inhibitors of human CXCR6 receptor | actives 0.36% (n = 360,000) | inhibition, % at 20 µM | CHO-K1 PathHunter CXCR6 beta-arrestin, luminescence; in the data active = inhibition above about 34%, passing the limit was not always enough;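 also: antagonist mode with CXCL16 agonist at 10 nM final; 0% = 10 nM CXCL16 with DMSO and 100% = unstimulated wells without agonist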
CXCR6 confirm: CXCR6 antagonism confirmation, single concentration | shares compounds with CXCR6 block | CHO-K1 CXCR6 PathHunter beta-arrestin, luminescence | inhibition, % at 20 µM | actives 65% (n = 700);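 active = mean inhibition over four retests above 40%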;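 also: receptor stimulated with 10 nM CXCL16 agonist; beta-galactosidase fragment complementation upon beta-arrestin recruitment to receptor; plate controls were CXCL16 plus DMSO for no effect and DMSO without CXCL16 for full effect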
* = called active by the depositor; . = no result shown.

SMILES	PfG6PD inh	APJ antag	APJ agonist	CCR6 antag	B2AR ag	CXCR6 block	CXCR6 confirm
Cc1ccc(S(=O)(=O)ON2C(=O)c3ccccc3C2=O)c(C)c1	41	.	.	61*	-3	67*	27
O=C1CC(Sc2nnnn2-c2ccccc2)C(=O)N1c1cccc(Cl)c1 (stereo unspecified)	32	27	-1	.	8	94*	59*
COc1ccccc1Cc1c(-c2ccc(C#N)cc2)nc2ccc(Br)cn12	.	.	.	.	.	8	.
COc1ccc(N2C[C@H](CSC)[C@@H](CC(=O)Nc3ccccc3)C2=O)cc1	4	.	.	.	.	43*	23
CCc1nnc(NS(=O)(=O)c2ccc(Nc3ccc([N+](=O)[O-])c4nonc34)cc2)s1	-18	65*	-9	73*	8	48*	42*
O=S(=O)(Nc1ccccc1N1CCCC1)c1ccccc1C(F)(F)F	16	.	.	.	.	1	.
O=C(NCCc1ccc(Cl)cc1)c1cc2ccccn2n1	7	-20	-2	15	11	4	.
C=C[C@H]1C(C(=O)OCC)=CC[C@@H](c2ccccc2)N1S(=O)(=O)c1ccc(C)cc1	.	.	.	.	.	0	.
C#CCOCCOCCOCCNc1nc(N2CCN(C(=O)[C@H](Cc3cc4ccccc4[nH]3)n3cc([C@@H](N)C(C)CC)nn3)CC2)nc(N2CCN(C(=O)[C@H](CCCCN)n3cc([C@@H](N)CO)nn3)CC2)n1 (stereo partly specified)	.	-4	-2	.	.	.	.
O=S(=O)(NC(=S)c1ccccc1)c1ccc(F)cc1	8	27	-1	-9	-3	76*	0
CC(C)COc1cccc(C(=O)Nc2ccc(N3CCOCC3)cc2N2CCOCC2)c1	38	6	-3	14	-13	-6	.
Cc1cccc(C(=O)NCC(=O)N2CCCC2)c1	-15	12	0	0	6	40*	5
CC(C)C[C@@H](CO)NS(=O)(=O)c1cc(Cl)ccc1F	10	.	.	-2	1	-4	.
Cc1ccc(/C=C(\NC(=O)c2ccccc2)C(=O)NC2CCN(Cc3ccccc3)CC2)o1	0	11	-4	13	1	-3	.
Cc1ccc2c(c1)C(=O)N1c3cc(C)c(C)cc3NC(=O)C1C(=O)N2 (stereo unspecified)	.	.	.	.	.	-10	.
CCc1ccc(C(=O)OCC(=O)N(CCOC)c2c(N)n(Cc3ccccc3)c(=O)[nH]c2=O)cc1	-7	1	-3	-2	-5	-1	.
Nc1ccc(Oc2ccc3nc(-c4ccccc4)c(-c4ccccc4)nc3c2)cc1	19	8	0	2	-2	.	.
COc1cccc(C(=O)NC(=S)N2CCN(c3ccc(C(F)(F)F)cc3[N+](=O)[O-])CC2)c1	2	12	-2	.	5	48*	49*
N=C1SCC(=O)N1c1ncc(Cc2ccccc2Cl)s1	-19	.	.	.	4	51*	58*
COc1cc(Cl)c(C)cc1NC(=O)c1ccc(S(C)(=O)=O)cc1	4	-2	-2	14	9	-3	.
CCC(=O)Nc1ccc(N2CCN(C(=O)c3cccs3)CC2)cc1	-10	10	-4	-3	-4	-4	.
COC(=O)CN1C(=O)[C@H]2[C@@H](c3ccc(C)o3)N3C(=O)CN(Cc4ccccn4)C(=O)[C@@]3(C)[C@H]2C1=O	-8	2	5	4	2	104*	3
Cc1cccc(NC(=O)CCC(=O)N/N=C/c2ccco2)c1	-4	17	-3	18	-7	78*	-3
C#C[C@]1(O)CC[C@H]2[C@@H]3[C@H](C)CC4=C(CCC(=O)C4)[C@H]3CC[C@@]21C	.	-13	0	.	.	.	.
O=C(c1ccc(-c2ccccc2)cc1)c1ccc([N+](=O)[O-])cc1	.	-30	1	.	.	.	.
SMILES	PfG6PD inh	APJ antag	APJ agonist	CCR6 antag	B2AR ag	CXCR6 block	CXCR6 confirm
CCN1C(=O)/C(=C/c2ccc(C)s2)NC1=S	15	19	0	20	-2	4	.
Cc1ccc(-c2cnc(C(O)c3c(C)cccc3C)[nH]2)cc1 (stereo unspecified)	.	.	.	.	.	7	.
O=C1N=c2ccccc2=C1c1sc(Nc2cccc(O)c2)nc1O	0	33	-4	34	7	20	.
Cc1ccc(NC(=S)N/N=C/c2ccc([N+](=O)[O-])s2)cc1	13	-21	1	72*	4	52*	72*
O=C(CSc1nnc(-c2ccco2)n1-c1ccccc1)N1CCOCC1	10	7	-6	4	2	63*	12
COc1ccc(-c2cc(C#N)nc(NN)n2)cc1	4	4	-4	24	-2	27	.
C=CCSC1=N/C(=C\c2cc(OCC)c(OC(C)=O)c([N+](=O)[O-])c2)C(=O)S1	36	25	-7	53*	6	46*	54*
CS(=O)(=O)c1ccc2nc(NC(=O)CN3CCN(Cc4ccccc4)CC3)sc2c1	6	11	3	2	15	40*	9
CN(C)/C(=N\S(=O)(=O)c1ccc(Cl)cc1)c1ccc(F)cc1	1	11	-2	5	-4	43*	-2
CS(=O)(=O)c1ccc(C(=O)OCC(=O)N2CCN(CCC3CCCCC3)CC2)cc1[N+](=O)[O-]	.	.	.	.	.	54*	71*
CCOC(=O)C1=C(C)N=c2s/c(=C/c3ccco3)c(=O)n2C1c1cccc(OC)c1 (stereo unspecified)	1	-19	-3	37	.	.	.
CCOc1ccc(NCc2cc3c(C(C)(C)C)nn(-c4ccccc4)c3[nH]c2=O)cc1	-10	18	-4	23	0	48*	25
Cc1ccc(NC(=O)c2ccc(Nc3c([N+](=O)[O-])cc([N+](=O)[O-])cc3[N+](=O)[O-])cc2)cc1	40	35	-1	71*	14	43*	56*
Cc1occc1C(=O)NNC(=S)NC(=O)COc1ccc(Cl)cc1Cl	-57	29	-4	48	2	42*	37
COC(=O)c1nn(-c2cccc(C(F)(F)F)c2)ccc1=O	7	-17	-2	-3	2	2	.
COC(=O)CN(c1ccccc1)S(=O)(=O)c1cc(Br)ccc1OC	23	6	-1	9	0	92*	22
O=C(NCCCN1CCOCC1)c1cc2c(s1)CSC2	6	13	-3	-7	1	44*	-9
C=CCNc1sc(C(=O)c2ccc(C)cc2)c(N)c1C#N	8	15	0	0	0	55*	16
COc1ccc(OC)c(/C=N/NC(=O)C(O)c2ccccc2)c1 (stereo unspecified)	-10	-13	0	4	2	-6	.

From PubChem
